Data as given in ChEMBL document CHEMBL2177096, “Sulfonyl fluoride inhibitors of fatty acid amide hydrolase” (J Med Chem, 2012).

Key:
[1] = biological target: Cannabinoid receptor 2 (Mus musculus, UniProt P47936); assay: Displacement of [3H]CP-55,940 from mouse CB2 receptor expressed in HEK293 cells; type: cell-based
How it was run: (§1)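 Membranes from rat brain (CB1) or from HEK293 cells overexpressing mouse CB2 were used, with [3H]CP-55,940 as radioligand. Data fitted by nonlinear regression. Ki values come from three independent experiments run in duplicate and are given as the mean of the three.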

[2] = biological target: Cannabinoid receptor 1 (Rattus norvegicus, UniProt P20272); assay: Displacement of [3H]CP-55,940 from CB1 receptor in rat brain homogenates; type: tissue-based; how it was run: as §1
[3] = Inhibition of rat FAAH deltaTM mutant expressed in Escherichia coli using AAMCA as substrate after 15 mins by medium throughput fluorescent assay
[4] = biological target: T1, Monoglyceride lipase (Homo sapiens, UniProt Q99685); assay: Inhibition of recombinant human hexahistidine-tagged MGL expressed in Escherichia coli using AHMMCE as substrate after 15 mins by medium throughput fluorescent assay
T1 sequence (Q99685 whole entry): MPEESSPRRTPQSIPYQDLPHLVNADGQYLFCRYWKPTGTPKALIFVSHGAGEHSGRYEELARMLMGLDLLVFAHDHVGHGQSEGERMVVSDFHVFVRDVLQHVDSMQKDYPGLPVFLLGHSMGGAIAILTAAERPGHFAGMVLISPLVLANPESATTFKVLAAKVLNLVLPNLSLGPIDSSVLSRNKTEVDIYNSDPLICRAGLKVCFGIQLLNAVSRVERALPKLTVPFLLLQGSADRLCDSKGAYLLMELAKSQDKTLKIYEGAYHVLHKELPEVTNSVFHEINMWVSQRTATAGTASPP

[5] = organism: Rattus norvegicus; assay: Irreversible inhibition of rat FAAH deltaTM mutant expressed in Escherichia coli assessed as recovery of enzyme activity using AAMCA as substrate at 40 times IC50 treated for 1 hr measured after 80 mins of rapid dilution by medium throughput fluorescent assay; parameters: scale not given: the % may be the effect or the level left
[6] = Inhibition of human FAAH deltaTM mutant expressed in Escherichia coli using AAMCA as substrate after 15 mins by medium throughput fluorescent assay

Chain of Cannabinoid receptor 2 (P47936 whole entry): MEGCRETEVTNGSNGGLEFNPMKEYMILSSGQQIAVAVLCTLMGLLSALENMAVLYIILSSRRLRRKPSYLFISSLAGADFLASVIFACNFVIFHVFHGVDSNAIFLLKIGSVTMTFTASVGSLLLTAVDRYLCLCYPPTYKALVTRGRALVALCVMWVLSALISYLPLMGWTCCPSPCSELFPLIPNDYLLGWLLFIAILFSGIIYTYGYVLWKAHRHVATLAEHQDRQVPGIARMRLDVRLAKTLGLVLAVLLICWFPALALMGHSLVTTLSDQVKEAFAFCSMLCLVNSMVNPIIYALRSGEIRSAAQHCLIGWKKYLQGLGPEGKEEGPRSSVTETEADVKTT
Chain of Cannabinoid receptor 1 (P20272 whole entry): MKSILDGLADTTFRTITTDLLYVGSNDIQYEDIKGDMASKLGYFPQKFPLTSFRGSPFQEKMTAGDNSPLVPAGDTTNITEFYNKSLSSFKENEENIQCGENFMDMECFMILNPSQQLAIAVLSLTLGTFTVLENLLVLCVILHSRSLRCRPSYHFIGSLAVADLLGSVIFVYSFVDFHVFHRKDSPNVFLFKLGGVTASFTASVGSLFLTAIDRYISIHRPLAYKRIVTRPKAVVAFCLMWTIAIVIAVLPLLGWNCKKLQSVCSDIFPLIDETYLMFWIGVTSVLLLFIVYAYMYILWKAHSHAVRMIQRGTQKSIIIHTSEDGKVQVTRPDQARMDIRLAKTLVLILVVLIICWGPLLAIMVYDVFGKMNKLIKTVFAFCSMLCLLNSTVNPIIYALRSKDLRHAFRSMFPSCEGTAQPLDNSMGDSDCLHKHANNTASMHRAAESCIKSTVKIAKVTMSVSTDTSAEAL

SMILES | Ki [1] | Ki [2] | IC50 [3] | other results
O=S(=O)(F)CCCCOc1ccc(OCc2ccccc2)cc1 | 203 nM | 104 nM | 1.2 nM | 
O=S(=O)(F)CCCCCCCc1ccccc1O |  |  | 1.2 nM | 
COS(=O)(=O)CCCCCCCc1ccc(OCc2ccccc2)cc1 |  |  | 269 nM | IC50 [4]: > 5000 nM
O=S(=O)(F)CCCCCCCc1ccccc1OCc1ccccc1 |  |  | 4.3 nM | 
O=S(=O)(F)CCCCCc1ccccc1 |  |  | 50.4 nM | 
O=S(=O)(F)CCCCCCCc1ccccc1 |  |  | 37 nM | 
O=S(=O)(F)CCCCCCCc1ccc(O)cc1 | 698 nM | 163 nM |  | 
O=S(=O)(F)CCCc1ccccc1 |  |  | 205 nM | 
O=S(=O)(F)CCCCCc1ccc(O)cc1 | 577 nM | 192 nM | 2.8 nM | Activity [5]: 8%; IC50 [6]: 5.1 nM
O=S(=O)(F)CCCCCCCCc1ccccc1 |  |  | 176 nM | 
O=S(=O)(F)CCCCCc1ccc(OCc2ccccc2)cc1 | 194 nM | 118 nM | 1.5 nM | 
O=S(=O)(F)CCCCCCCc1cccc(OCc2ccccc2)c1 | 99 nM | 335 nM |  | 
O=S(=O)(F)CCCCCCc1ccccc1 |  |  | 37.7 nM | 
O=S(=O)(F)CCCCc1ccccc1 |  |  | 88.2 nM | 
O=S(=O)(F)CCCCCCCc1cccc(O)c1 |  |  | 2.5 nM | 
